Source: ChEMBL document CHEMBL2396641, “Synthesis, antioxidant, and antimicrobial evaluation of some 2-arylbenzimidazole derivatives” (Bioorg Med Chem Lett, 2013)
Converted amounts (≈) assume the structure as drawn. The source made the active and inactive calls. The calls are words filed in the database; no cut-off is given here.

How the values were obtained:
[1] = tested on: NIH3T3; assay: Cytotoxicity against mouse NIH/3T3 cells after 48 hrs by SRB assay; assay type: cell-based; details: NIH3T3, 48 h
[2] = tested on: Bacillus cereus; assay: Antibacterial activity against Bacillus cereus after 24 hrs by agar dilution method; assay type: functional
[3] = tested on: Staphylococcus epidermidis; assay: Antibacterial activity against Staphylococcus albus after 24 hrs by agar dilution method; assay type: functional
[4] = tested on: Staphylococcus aureus; assay: Antibacterial activity against Staphylococcus aureus after 24 hrs by agar dilution method; assay type: functional
[5] = tested on: Pseudomonas aeruginosa; assay: Antibacterial activity against Pseudomonas aeruginosa after 24 hrs by agar dilution method; assay type: functional
[6] = tested on: Escherichia coli; assay: Antibacterial activity against Escherichia coli after 24 hrs by agar dilution method; assay type: functional
[7] = tested on: Radical scavenging activity; assay: Antioxidant activity assessed as DPPH radical scavenging activity after 30 mins by spectrophotometric analysis; assay type: functional
Outline: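 DPPH radical bleaching followed as loss of absorbance at 517 nm; IC50 derived; mean ± SD, n = 3.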

[8] = Antioxidant activity assessed as hydroxyl radical scavenging activity after 1 hr by spectrophotometric analysis; assay type: functional
[9] = Antioxidant activity assessed as superoxide radical anion scavenging activity by spectrophotometric analysis; assay type: functional
[10] = Antioxidant activity assessed as ferric ion reducing ability after 20 mins by spectrophotometric analysis; assay type: functional
[11] = Antioxidant activity assessed as ferric ion reducing ability at 1 to 50 uM after 20 mins by spectrophotometric analysis; assay type: functional

Compound	MIC [2]	MIC [3]	MIC [4]	MIC [5]	MIC [6]	EC50 [7]	EC50 [8]	EC50 [9]	IC50 [1]	MBC [3]	MBC [4]	MBC [2]	Activity [10]	Activity [11]	MBC [6]	MBC [5]
Oc1cccc(-c2nc3ccccc3[nH]2)c1	50 µM (≈ 10.5 µg/mL)	> 200 µM	0.39 µM (≈ 0.082 µg/mL)	> 200 µM	12.5 µM (≈ 2.63 µg/mL)	> 200 µM	> 200 µM	> 200 µM	> 200 µM		0.78 µM (≈ 0.164 µg/mL)	200 µM (≈ 42 µg/mL)			100 µM (≈ 21 µg/mL)	
COc1ccc2[nH]c(-c3ccccc3O)nc2c1	200 µM (≈ 48.1 µg/mL)	> 200 µM	> 200 µM	> 200 µM	100 µM (≈ 24 µg/mL)	> 200 µM	190 µM	87 µM	> 200 µM			> 200 µM			> 200 µM	
CC(C)(C)c1cc(O)ccc1O [E319]						36 µM	65 µM	> 200 µM					Dose-dependent effect			
Oc1ccc(-c2nc3cc(O)ccc3[nH]2)cc1	50 µM (≈ 11.3 µg/mL)	> 200 µM	1.56 µM (≈ 0.353 µg/mL)	> 200 µM	> 200 µM	34 µM	159 µM	> 200 µM	> 200 µM		1.56 µM (≈ 0.353 µg/mL)	50 µM (≈ 11.3 µg/mL)	Dose-dependent effect	Active		
Oc1cccc(-c2nc3cc(O)ccc3[nH]2)c1	25 µM (≈ 5.66 µg/mL)	> 200 µM	1.56 µM (≈ 0.353 µg/mL)	> 200 µM	100 µM (≈ 22.6 µg/mL)	40 µM	> 200 µM	> 200 µM	> 200 µM		1.56 µM (≈ 0.353 µg/mL)	50 µM (≈ 11.3 µg/mL)	Dose-dependent effect	Active	> 200 µM	
COc1ccc(-c2nc3cc(O)ccc3[nH]2)c(OC)c1	50 µM (≈ 13.5 µg/mL)	> 200 µM	0.39 µM (≈ 0.105 µg/mL)	> 200 µM	12.5 µM (≈ 3.38 µg/mL)	32 µM	> 200 µM	> 200 µM	> 200 µM		0.39 µM (≈ 0.105 µg/mL)	50 µM (≈ 13.5 µg/mL)	Dose-dependent effect	Active	25 µM (≈ 6.76 µg/mL)	
Oc1ccc2[nH]c(-c3ccc(O)c(O)c3)nc2c1	100 µM (≈ 24.2 µg/mL)	> 200 µM	> 200 µM	> 200 µM	> 200 µM	33 µM	77 µM	> 200 µM	> 200 µM			> 200 µM	Dose-dependent effect	Active		
COc1ccc(-c2nc3ccccc3[nH]2)cc1	50 µM (≈ 11.2 µg/mL)	100 µM (≈ 22.4 µg/mL)	1.56 µM (≈ 0.35 µg/mL)	> 200 µM	12.5 µM (≈ 2.8 µg/mL)	> 200 µM	> 200 µM	> 200 µM	> 200 µM	100 µM (≈ 22.4 µg/mL)	1.56 µM (≈ 0.35 µg/mL)	100 µM (≈ 22.4 µg/mL)			50 µM (≈ 11.2 µg/mL)	
COc1ccc2[nH]c(-c3cccc(O)c3)nc2c1	25 µM (≈ 6.01 µg/mL)	> 200 µM	100 µM (≈ 24 µg/mL)	> 200 µM	12.5 µM (≈ 3 µg/mL)	> 200 µM	> 200 µM	> 200 µM	> 200 µM		200 µM (≈ 48.1 µg/mL)	200 µM (≈ 48.1 µg/mL)			100 µM (≈ 24 µg/mL)	
Oc1ccc2[nH]c(-c3ccccc3)nc2c1	50 µM (≈ 10.5 µg/mL)	> 200 µM	1.56 µM (≈ 0.328 µg/mL)	> 200 µM	100 µM (≈ 21 µg/mL)	42 µM	> 200 µM	> 200 µM	> 200 µM		1.56 µM (≈ 0.328 µg/mL)	100 µM (≈ 21 µg/mL)	Dose-dependent effect	Active	> 200 µM	
COc1ccc2[nH]c(-c3ccc(O)c(OC)c3)nc2c1	50 µM (≈ 13.5 µg/mL)	> 200 µM	100 µM (≈ 27 µg/mL)	> 200 µM	> 200 µM	58 µM	> 200 µM	> 200 µM	> 200 µM		200 µM (≈ 54.1 µg/mL)	200 µM (≈ 54.1 µg/mL)				
O=C(O)c1cn(C2CC2)c2cc(N3CCNCC3)c(F)cc2c1=O [CIPROFLOXACIN]	0.39 µM (≈ 0.129 µg/mL)	0.39 µM (≈ 0.129 µg/mL)	0.39 µM (≈ 0.129 µg/mL)	0.78 µM (≈ 0.258 µg/mL)	0.39 µM (≈ 0.129 µg/mL)				> 200 µM	0.39 µM (≈ 0.129 µg/mL)	0.39 µM (≈ 0.129 µg/mL)	0.39 µM (≈ 0.129 µg/mL)			0.39 µM (≈ 0.129 µg/mL)	0.78 µM (≈ 0.258 µg/mL)
COc1ccc2[nH]c(-c3ccc(O)cc3O)nc2c1	50 µM (≈ 12.8 µg/mL)	100 µM (≈ 25.6 µg/mL)	50 µM (≈ 12.8 µg/mL)	> 200 µM	6.25 µM (≈ 1.6 µg/mL)	129 µM	> 200 µM	189 µM	> 200 µM	200 µM (≈ 51.3 µg/mL)	100 µM (≈ 25.6 µg/mL)	100 µM (≈ 25.6 µg/mL)			100 µM (≈ 25.6 µg/mL)	
COc1ccc(-c2nc3cc(OC)ccc3[nH]2)cc1	50 µM (≈ 12.7 µg/mL)	100 µM (≈ 25.4 µg/mL)	25 µM (≈ 6.36 µg/mL)	> 200 µM	6.25 µM (≈ 1.59 µg/mL)	> 200 µM	> 200 µM	> 200 µM	> 200 µM	> 200 µM	200 µM (≈ 50.9 µg/mL)	200 µM (≈ 50.9 µg/mL)			100 µM (≈ 25.4 µg/mL)	

Continued, in another order:

MIC [2]	MIC [3]	MIC [4]	MIC [5]	MIC [6]	EC50 [7]	EC50 [8]	EC50 [9]	Compound	IC50 [1]	MBC [3]	MBC [4]	MBC [2]	Activity [10]	Activity [11]	MBC [6]	MBC [5]
> 200 µM	100 µM (≈ 28.4 µg/mL)	6.25 µM (≈ 1.78 µg/mL)	> 200 µM	> 200 µM	> 200 µM	> 200 µM	> 200 µM	COc1ccc(-c2nc3cc(OC)ccc3[nH]2)c(OC)c1	> 200 µM	200 µM (≈ 56.9 µg/mL)	50 µM (≈ 14.2 µg/mL)					
100 µM (≈ 25.6 µg/mL)	> 200 µM	> 200 µM	> 200 µM	> 200 µM	23 µM	> 200 µM	> 200 µM	COc1ccc(O)cc1-c1nc2cc(O)ccc2[nH]1	> 200 µM			> 200 µM	Dose-dependent effect	Active		
> 200 µM	> 200 µM	100 µM (≈ 19.4 µg/mL)	> 200 µM	6.25 µM (≈ 1.21 µg/mL)	> 200 µM	> 200 µM	> 200 µM	c1ccc(-c2nc3ccccc3[nH]2)cc1	> 200 µM		> 200 µM				100 µM (≈ 19.4 µg/mL)	
50 µM (≈ 11.2 µg/mL)	> 200 µM	> 200 µM	> 200 µM	25 µM (≈ 5.61 µg/mL)	> 200 µM	> 200 µM	> 200 µM	COc1ccc2[nH]c(-c3ccccc3)nc2c1	> 200 µM			200 µM (≈ 44.9 µg/mL)			100 µM (≈ 22.4 µg/mL)	
> 200 µM	> 200 µM	12.5 µM (≈ 2.63 µg/mL)	> 200 µM	25 µM (≈ 5.26 µg/mL)	> 200 µM	> 200 µM	> 200 µM	Oc1ccc(-c2nc3ccccc3[nH]2)cc1	> 200 µM		50 µM (≈ 10.5 µg/mL)				100 µM (≈ 21 µg/mL)	
25 µM (≈ 5.66 µg/mL)	100 µM (≈ 22.6 µg/mL)	1.56 µM (≈ 0.353 µg/mL)	> 200 µM	6.25 µM (≈ 1.41 µg/mL)	30 µM	124 µM	169 µM	Oc1ccc2[nH]c(-c3ccccc3O)nc2c1	> 200 µM	> 200 µM	1.56 µM (≈ 0.353 µg/mL)	25 µM (≈ 5.66 µg/mL)	Dose-dependent effect	Active	25 µM (≈ 5.66 µg/mL)	
> 200 µM	> 200 µM	> 200 µM	> 200 µM	> 200 µM	> 200 µM	> 200 µM	> 200 µM	COc1cc(OC)cc(-c2nc3cc(OC)ccc3[nH]2)c1	> 200 µM							
25 µM (≈ 6.06 µg/mL)	> 200 µM	0.78 µM (≈ 0.189 µg/mL)	> 200 µM	> 200 µM	26 µM	> 200 µM	> 200 µM	Oc1cc(O)cc(-c2nc3cc(O)ccc3[nH]2)c1	> 200 µM		0.78 µM (≈ 0.189 µg/mL)	25 µM (≈ 6.06 µg/mL)	Dose-dependent effect	Active		
> 200 µM	> 200 µM	> 200 µM	> 200 µM	25 µM (≈ 5.26 µg/mL)	> 200 µM	> 200 µM	122 µM	Oc1ccccc1-c1nc2ccccc2[nH]1	> 200 µM						100 µM (≈ 21 µg/mL)	
50 µM (≈ 12 µg/mL)	> 200 µM	100 µM (≈ 24 µg/mL)	> 200 µM	12.5 µM (≈ 3 µg/mL)	> 200 µM	> 200 µM	> 200 µM	COc1ccc2[nH]c(-c3ccc(O)cc3)nc2c1	> 200 µM		200 µM (≈ 48.1 µg/mL)	200 µM (≈ 48.1 µg/mL)			100 µM (≈ 24 µg/mL)	
100 µM (≈ 28.4 µg/mL)	> 200 µM	6.25 µM (≈ 1.78 µg/mL)	> 200 µM	> 200 µM	> 200 µM	> 200 µM	> 200 µM	COc1ccc(OC)c(-c2nc3cc(OC)ccc3[nH]2)c1	> 200 µM		50 µM (≈ 14.2 µg/mL)	200 µM (≈ 56.9 µg/mL)				
25 µM (≈ 7.11 µg/mL)	100 µM (≈ 28.4 µg/mL)	50 µM (≈ 14.2 µg/mL)	> 200 µM	> 200 µM	> 200 µM	> 200 µM	> 200 µM	COc1ccc2[nH]c(-c3ccc(OC)c(OC)c3)nc2c1	> 200 µM	> 200 µM	200 µM (≈ 56.9 µg/mL)	100 µM (≈ 28.4 µg/mL)				
